ChEMBL document CHEMBL4346672, “Antimicrobial and KPC/AmpC inhibitory activity of functionalized benzosiloxaboroles” (Eur J Med Chem, 2019)
In brackets after ≈: the same amount, converted by molar mass. Activity calls are given as the source filed them. The calls are words filed in the database; no cut-off is given here.

Experiments:
Staphylococcus aureus [1] = experiment: Antibacterial activity against Staphylococcus aureus ATCC 6538P assessed as diameter of zone inhibition measured after 18 hrs by CLSI disc diffusion method; format: functional
Summary of the method: (§1)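 Disc diffusion on Mueller-Hinton II agar. Compounds dissolved in DMSO. Strains stored at -80 °C and subcultured twice on tryptic soy agar before testing. Inhibition zones read after 35 °C, 18 h.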

Enterococcus faecalis = experiment: Antibacterial activity against Enterococcus faecalis ATCC 29212 measured after 18 hrs by CLSI broth dilution method; format: functional; settings: ATCC 29212, 18 h
Summary of the method: (§2)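 Broth MIC in Mueller-Hinton II broth following CLSI, compounds dissolved in DMSO. Strains subcultured twice on tryptic soy agar before testing. Growth read after 35 °C, 18 h.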

Klebsiella pneumoniae = experiment: Antibacterial activity against Klebsiella pneumoniae ATCC 13883 measured after 18 hrs by CLSI broth dilution method; format: functional; settings: ATCC 13883, 18 h; summary of the method: as §2
Staphylococcus aureus [2] = experiment: Antibacterial activity against Staphylococcus aureus ATCC 6538P measured after 18 hrs by CLSI broth dilution method; format: functional; summary of the method: as §2
Bacillus subtilis = experiment: Antibacterial activity against Bacillus subtilis ATCC 6633 assessed as diameter of zone inhibition measured after 18 hrs by CLSI disc diffusion method; format: functional; summary of the method: as §1
Burkholderia cepacia [3] = experiment: Antibacterial activity against Burkholderia cepacia ATCC 25416 measured after 18 hrs by CLSI broth dilution method; format: functional; settings: ATCC 25416, 18 h; summary of the method: as §2
Enterobacter cloacae [4] = experiment: Antibacterial activity against Enterobacter cloacae DSM 6234 assessed as diameter of zone inhibition measured after 18 hrs by CLSI disc diffusion method; format: functional; summary of the method: as §1
Saccharomyces cerevisiae [5] = experiment: Antifungal activity against Saccharomyces cerevisiae ATCC 9763 diameter of zone inhibition incubated for 24 hrs by CLSI disc diffusion method; format: functional
Summary of the method: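 Disc-diffusion run on Mueller-Hinton II agar with 2% glucose and 0.5 mg/L methylene blue, using compounds in DMSO. Yeast was precultured on Sabouraud dextrose agar (24–48 h, 30 °C). Zones read after 24 h at 35 °C.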

Serratia marcescens = experiment: Antibacterial activity against Serratia marcescens ATCC 13880 measured after 18 hrs by CLSI broth dilution method; format: functional; settings: ATCC 13880, 18 h; summary of the method: as §2
Candida albicans [6] = experiment: Antifungal activity against Candida albicans ATCC 90028 assessed as diameter of zone inhibition incubated for 24 hrs by CLSI disc diffusion method; format: functional
Summary of the method: (§3)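 Yeast disc diffusion on Mueller-Hinton agar supplemented with 2% glucose and 0.5 mg/L methylene blue. Compounds in DMSO. Yeasts subcultured on Sabouraud dextrose agar before testing. Zones read after 35 °C, 24 h.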

Enterobacter cloacae [7] = experiment: Antibacterial activity against Enterobacter cloacae DSM 6234 assessed as fold reduction of MIC in presence of efflux pump inhibitor PAbetaN incubated for 18 hrs by broth microdilution method; format: functional
Summary of the method: (§4)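 MICs determined with and without PAβN at 50 mg/L in Mueller-Hinton broth containing 1 mM MgSO₄. 2-fold serial dilutions per CLSI. Fold change taken from the paired MICs after 35 °C, 18 h.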

Pichia kudriavzevii = experiment: Antifungal activity against Candida krusei ATCC 6258 assessed as diameter of zone inhibition incubated for 24 hrs by CLSI disc diffusion method; format: functional; summary of the method: as §3
Escherichia coli [8] = experiment: Antibacterial activity against Escherichia coli ATCC 25922 assessed as fold reduction of MIC in presence of efflux pump inhibitor PAbetaN incubated for 18 hrs by CLSI broth microdilution method; format: functional; summary of the method: as §4
Proteus mirabilis = experiment: Antibacterial activity against Proteus mirabilis ATCC 12453 measured after 18 hrs by CLSI broth dilution method; format: functional; settings: ATCC 12453, 18 h; summary of the method: as §2
Saccharomyces cerevisiae [9] = experiment: Antifungal activity against Saccharomyces cerevisiae ATCC 9763 assessed as decrease in fungal cell growth at 0.78 to 12.5 mg/L incubated for 24 hrs by CLSI broth dilution method; format: functional; settings: ATCC 9763, 24 h
Summary of the method: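 Yeast strain subcultured on Sabouraud dextrose agar for 24–48 h at 30 °C before testing. Compounds dissolved in DMSO.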

Pseudomonas aeruginosa [10] = experiment: Antibacterial activity against Pseudomonas aeruginosa ATCC 27853 measured after 18 hrs by CLSI broth dilution method; format: functional; settings: ATCC 27853, 18 h; summary of the method: as §2
Escherichia coli [11] = experiment: Antibacterial activity against Escherichia coli ATCC 25922 assessed as diameter of zone inhibition measured after 18 hrs by CLSI disc diffusion method; format: functional; summary of the method: as §1
Enterococcus faecium = experiment: Antibacterial activity against Enterococcus faecium ATCC 6057 measured after 18 hrs by CLSI broth dilution method; format: functional; settings: ATCC 6057, 18 h; summary of the method: as §2
[12] = test system: Stenotrophomonas maltophilia; experiment: Antibacterial activity against Stenotrophomonas maltophilia ATCC 13637 measured after 18 hrs by CLSI broth dilution method; format: functional; settings: ATCC 13637, 18 h; summary of the method: as §2
Candida parapsilosis = experiment: Antifungal activity against Candida parapsilosis ATCC 22019 assessed as diameter of zone inhibition incubated for 24 hrs by CLSI disc diffusion method; format: functional; summary of the method: as §3
[13] = Dissociation constant, pKa1 of compound in 0.1 M NaOH by potentiometric analysis; format: physicochemical
[14] = test system: Meyerozyma guilliermondii; experiment: Antifungal activity against Candida guilliermondii IBA 155 assessed as diameter of zone inhibition incubated for 24 hrs by CLSI disc diffusion method; format: functional; summary of the method: as §3
Candida albicans [15] = experiment: Antifungal activity against Candida albicans ATCC 90028 assessed as decrease in fungal cell growth at 0.78 to 12.5 mg/L incubated for 24 hrs by CLSI broth dilution method; format: functional; settings: ATCC 90028, 24 h
Summary of the method: (§5)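 Yeast broth dilution in RPMI 1640 with 2% glucose, compounds in DMSO. Yeasts pre-grown on Sabouraud dextrose agar. Growth read after 35 °C, 24 h.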

Escherichia coli [16] = experiment: Antibacterial activity against Escherichia coli ATCC 25922 measured after 18 hrs by CLSI broth dilution method; format: functional; settings: ATCC 25922, 18 h; summary of the method: as §2
[17] = test system: Stenotrophomonas maltophilia; experiment: Antibacterial activity against Stenotrophomonas maltophilia ATCC 13637 assessed as diameter of zone inhibition measured after 18 hrs by CLSI disc diffusion method; format: functional; summary of the method: as §1
Enterobacter cloacae [18] = experiment: Antibacterial activity against Enterobacter cloacae DSM 6234 measured after 18 hrs by CLSI broth dilution method; format: functional; settings: DSM 6234, 18 h; summary of the method: as §2
Pseudomonas aeruginosa [19] = experiment: Antibacterial activity against Pseudomonas aeruginosa ATCC 27853 assessed as diameter of zone inhibition measured after 18 hrs by CLSI disc diffusion method; format: functional, organism-based; summary of the method: as §1
[20] = test system: Stenotrophomonas maltophilia; experiment: Antibacterial activity against Stenotrophomonas maltophilia ATCC 13637 assessed as fold reduction of MIC in presence of efflux pump inhibitor PAbetaN incubated for 18 hrs by broth microdilution method; format: functional; summary of the method: as §4
[21] = test system: Meyerozyma guilliermondii; experiment: Antifungal activity against Candida guilliermondii IBA 155 assessed as decrease in fungal cell growth at 0.78 to 12.5 mg/L incubated for 24 hrs by CLSI broth dilution method; format: functional; settings: IBA 155, 24 h; summary of the method: as §5
[22] = test system: Staphylococcus epidermidis; experiment: Antibacterial activity against Staphylococcus epidermidis ATCC 12228 measured after 18 hrs by CLSI broth dilution method; format: functional; settings: ATCC 12228, 18 h; summary of the method: as §2
Burkholderia cepacia [23] = experiment: Antibacterial activity against Burkholderia cepacia ATCC 25416 assessed as diameter of zone inhibition measured after 18 hrs by CLSI disc diffusion method; format: functional; summary of the method: as §1
Acinetobacter baumannii = experiment: Antibacterial activity against Acinetobacter baumannii ATCC 19606 assessed as diameter of zone inhibition measured after 18 hrs by CLSI disc diffusion method; format: functional; summary of the method: as §1
[24] = test system: Staphylococcus epidermidis; experiment: Antibacterial activity against Staphylococcus epidermidis ATCC 12228 assessed as diameter of zone inhibition measured after 18 hrs by CLSI disc diffusion method; format: functional; summary of the method: as §1

Row | SMILES | diameter of the inhibition zone (DIZ) (Staphylococcus aureus [1]) | MIC (Enterococcus faecalis) [µg/mL] | MIC (Klebsiella pneumoniae) [µg/mL] | MIC (Staphylococcus aureus [2]) [µg/mL] | diameter of the inhibition zone (DIZ) (Bacillus subtilis) [mm] | MIC (Burkholderia cepacia [3]) [µg/mL] | diameter of the inhibition zone (DIZ) (Enterobacter cloacae [4]) | diameter of the inhibition zone (DIZ) (Saccharomyces cerevisiae [5]) | MIC (Serratia marcescens) [µg/mL] | diameter of the inhibition zone (DIZ) (Candida albicans [6]) | fold change (FC) (Enterobacter cloacae [7]) | diameter of the inhibition zone (DIZ) (Pichia kudriavzevii) | fold change (FC) (Escherichia coli [8]) | MIC (Proteus mirabilis) [µg/mL] | MIC (Saccharomyces cerevisiae [9]) [µg/mL] | MIC (Pseudomonas aeruginosa [10]) [µg/mL] | diameter of the inhibition zone (DIZ) (Escherichia coli [11]) | MIC (Enterococcus faecium) [µg/mL] | MIC [12] [µg/mL] | diameter of the inhibition zone (DIZ) (Candida parapsilosis) | also measured
1 | C[Si]1(C)OB(O)c2ccccc21 | inactive | > 200 | > 200 | 200 (≈ 1120 µM) | 14 | 200 (≈ 1120 µM) | inactive | 36 mm | > 200 | inactive | 4 | inactive | 4 | > 200 | 3.12 (≈ 17.5 µM) | > 200 | inactive | 200 (≈ 1120 µM) | > 200 | 11 mm | pKa [13]: 7.9; diameter of the inhibition zone (DIZ) [14]: 12 mm; MIC (Candida albicans [15]): 100 µg/mL (≈ 562 µM); MIC (Escherichia coli [16]): > 200 µg/mL; diameter of the inhibition zone (DIZ) [17]: inactive; MIC (Enterobacter cloacae [18]): > 200 µg/mL; diameter of the inhibition zone (DIZ) (Pseudomonas aeruginosa [19]): inactive; fold change (FC) [20]: 8; MIC [21]: 25 µg/mL (≈ 140 µM); MIC [22]: 50 µg/mL (≈ 281 µM); diameter of the inhibition zone (DIZ) (Burkholderia cepacia [23]): inactive; diameter of the inhibition zone (DIZ) (Acinetobacter baumannii): inactive; diameter of the inhibition zone (DIZ) [24]: 28 mm
2 | C[Si]1(C)OB(O)c2ccc(C=O)c(F)c21 | 21 mm | 400 (≈ 1790 µM) | > 400 | 25 (≈ 112 µM) | 22 | > 400 | inactive | inactive | > 400 | inactive | 16 | inactive | 16 | > 400 | > 400 | > 400 | inactive | 200 (≈ 893 µM) | > 400 | inactive | pKa [13]: 5.4; diameter of the inhibition zone (DIZ) [14]: inactive; MIC (Candida albicans [15]): 400 µg/mL (≈ 1790 µM); MIC (Escherichia coli [16]): > 400 µg/mL; diameter of the inhibition zone (DIZ) [17]: inactive; MIC (Enterobacter cloacae [18]): > 400 µg/mL; diameter of the inhibition zone (DIZ) (Pseudomonas aeruginosa [19]): inactive; fold change (FC) [20]: 16; MIC [21]: > 400 µg/mL; MIC [22]: 50 µg/mL (≈ 223 µM); diameter of the inhibition zone (DIZ) (Burkholderia cepacia [23]): inactive; diameter of the inhibition zone (DIZ) (Acinetobacter baumannii): inactive; diameter of the inhibition zone (DIZ) [24]: 27 mm
3 | C[Si]1(C)OB(O)c2ccc(Cl)c(Cl)c21 | 23 mm | 25 (≈ 101 µM) | 400 (≈ 1620 µM) | 6.25 (≈ 25.3 µM) | 33 | > 400 | inactive | 36 mm | > 400 | 33 mm | 64 | 29 mm | 64 | > 400 | 6.25 (≈ 25.3 µM) | > 400 | inactive | 25 (≈ 101 µM) | 200 (≈ 810 µM) | 28 mm | pKa [13]: 6; diameter of the inhibition zone (DIZ) [14]: 47 mm; MIC (Candida albicans [15]): 12.5 µg/mL (≈ 50.6 µM); MIC (Escherichia coli [16]): 400 µg/mL (≈ 1620 µM); diameter of the inhibition zone (DIZ) [17]: 13 mm; MIC (Enterobacter cloacae [18]): > 400 µg/mL; diameter of the inhibition zone (DIZ) (Pseudomonas aeruginosa [19]): inactive; fold change (FC) [20]: 32; MIC [21]: 25 µg/mL (≈ 101 µM); MIC [22]: 6.25 µg/mL (≈ 25.3 µM); diameter of the inhibition zone (DIZ) (Burkholderia cepacia [23]): inactive; diameter of the inhibition zone (DIZ) (Acinetobacter baumannii): inactive; diameter of the inhibition zone (DIZ) [24]: 22 mm
